Assay results reported in ChEMBL document CHEMBL2021884, “Azaindenoisoquinolines as topoisomerase I inhibitors and potential anticancer agents: a systematic study of structure-activity relationships” (2012).
Active and inactive are the calls of the source. No cut-off for these calls is given here.

Tests used:
HCT-116 [1] = assay: Growth inhibition of human HCT116 cells after 48 hrs by sulforhodamine B assay; type: functional; details: HCT-116, 48 h
How it was run: (§1)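 NCI 60-cell-line screen: cells exposed 48 h to five 10-fold dilutions starting at 100 μM (range 10−4 to 10−8 M), then stained with sulforhodamine B. Optical densities relative to control plotted against log concentration. GI50 interpolated between points above and below 50% growth. Single determinations.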

OVCAR-3 [2] = assay: Growth inhibition of human OVCAR3 cells after 48 hrs by sulforhodamine B assay; type: functional; details: OVCAR-3, 48 h; how it was run: as §1
MCF7 [3] = assay: Growth inhibition of human MCF7 cells after 48 hrs by sulforhodamine B assay; type: functional; details: MCF7, 48 h; how it was run: as §1
SN12C [4] = assay: Growth inhibition of human SN12C cells after 48 hrs by sulforhodamine B assay; type: functional; how it was run: as §1
HOP-62 [5] = assay: Growth inhibition of human HOP62 cells after 48 hrs by sulforhodamine B assay; type: functional; details: HOP-62, 48 h; how it was run: as §1
SF-539 [6] = assay: Growth inhibition of human SF539 cells after 48 hrs by sulforhodamine B assay; type: functional; details: SF-539, 48 h; how it was run: as §1
UACC-62 [7] = assay: Growth inhibition of human UACC62 cells after 48 hrs by sulforhodamine B assay; type: functional; details: UACC-62, 48 h; how it was run: as §1
[8] = target: T1, DNA topoisomerase 1 (Homo sapiens) (UniProt P11387); assay: Inhibition of human recombinant topoisomerase 1-mediated DNA cleavage using [32P]-3'-end-labeled 117-bp DNA fragment as substrate at 0.1 to 100 uM after 20 mins by SDS-PAGE analysis
T1 sequence (whole entry): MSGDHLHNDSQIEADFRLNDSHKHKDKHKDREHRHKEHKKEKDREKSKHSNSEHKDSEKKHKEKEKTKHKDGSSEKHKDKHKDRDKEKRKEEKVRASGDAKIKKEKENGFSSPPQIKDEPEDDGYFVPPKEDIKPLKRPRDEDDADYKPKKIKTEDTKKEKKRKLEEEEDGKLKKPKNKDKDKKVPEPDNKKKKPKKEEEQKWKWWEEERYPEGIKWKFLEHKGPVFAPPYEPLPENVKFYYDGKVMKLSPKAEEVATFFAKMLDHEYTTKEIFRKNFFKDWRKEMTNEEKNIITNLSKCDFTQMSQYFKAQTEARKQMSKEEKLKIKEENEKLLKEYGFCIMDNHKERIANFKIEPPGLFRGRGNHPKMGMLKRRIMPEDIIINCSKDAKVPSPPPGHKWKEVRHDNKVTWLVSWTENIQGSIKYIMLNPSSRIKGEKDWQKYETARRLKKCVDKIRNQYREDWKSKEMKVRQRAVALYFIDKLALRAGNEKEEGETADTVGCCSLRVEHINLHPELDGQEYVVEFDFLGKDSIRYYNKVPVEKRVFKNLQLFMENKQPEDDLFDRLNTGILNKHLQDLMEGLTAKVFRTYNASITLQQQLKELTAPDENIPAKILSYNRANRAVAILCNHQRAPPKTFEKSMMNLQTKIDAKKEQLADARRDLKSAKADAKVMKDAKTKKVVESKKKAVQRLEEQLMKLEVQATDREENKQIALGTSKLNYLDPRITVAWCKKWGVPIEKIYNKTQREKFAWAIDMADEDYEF
How it was run: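 Human Top1 expressed in baculovirus and purified. Substrate is a 117-bp oligonucleotide carrying the pBluescript SK(−) cleavage sites, 3′-end-labeled by Klenow fill-in with [α-32P]dGTP. Compound at 0.1, 1, 10, 100 μM; reaction stopped with 0.5% SDS (final) plus formamide loading dye.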

DU-145 [9] = assay: Growth inhibition of human DU145 cells after 48 hrs by sulforhodamine B assay; type: functional; details: DU-145, 48 h; how it was run: as §1
[10] = target: T1, DNA topoisomerase 1 (Homo sapiens); assay: Inhibition of human recombinant topoisomerase 1-mediated DNA cleavage using [32P]-3'-end-labeled 117-bp DNA fragment as substrate at 100 uM after 20 mins by SDS-PAGE analysis
How it was run: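 Human recombinant Top1 purified from baculovirus. Substrate: 117-bp oligonucleotide 3′-end-labeled by Klenow fill-in with [α-32P]dGTP, ~2 nM. Compounds tested at 0.1–100 μM. Stopped with 0.5% SDS plus formamide loading dye. Cleavage sites scored on gel.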

DU-145 [11] = assay: Growth inhibition of human DU145 cells at 10 uM after 48 hrs by sulforhodamine B assay; type: functional, cell-based
How it was run: (§2)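 NCI screen single-concentration test at 10 μM, 48 h exposure, sulforhodamine B staining. Optical density read relative to untreated control. Used as initial testing to decide whether multi-dose GI50 testing was warranted.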

HCT-116 [12] = assay: Growth inhibition of human HCT116 cells at 10 uM after 48 hrs by sulforhodamine B assay; type: functional, cell-based; how it was run: as §2
UACC-62 [13] = assay: Growth inhibition of human UACC62 cells at 10 uM after 48 hrs by sulforhodamine B assay; type: functional, cell-based; how it was run: as §2
SN12C [14] = assay: Growth inhibition of human SN12C cells at 10 uM after 48 hrs by sulforhodamine B assay; type: functional, cell-based; how it was run: as §2
SF-539 [15] = assay: Growth inhibition of human SF539 cells at 10 uM after 48 hrs by sulforhodamine B assay; type: functional, cell-based; how it was run: as §2
HOP-62 [16] = assay: Growth inhibition of human HOP62 cells at 10 uM after 48 hrs by sulforhodamine B assay; type: functional, cell-based; how it was run: as §2
MCF7 [17] = assay: Growth inhibition of human MCF7 cells at 10 uM after 48 hrs by sulforhodamine B assay; type: functional, cell-based; how it was run: as §2
OVCAR-3 [18] = assay: Growth inhibition of human OVCAR3 cells at 10 uM after 48 hrs by sulforhodamine B assay; type: functional, cell-based; how it was run: as §2

Structure (SMILES)	GI50 (HCT-116 [1]) [nM]	GI50 (OVCAR-3 [2]) [nM]	GI50 (MCF7 [3]) [nM]	GI50 (SN12C [4]) [nM]	GI50 (HOP-62 [5]) [nM]	GI50 (SF-539 [6]) [nM]	GI50 (UACC-62 [7]) [nM]	inhibition [8]	GI50 (DU-145 [9]) [nM]	inhibition [10]	growth inhibition (GI) (DU-145 [11])	growth inhibition (GI) (HCT-116 [12])	growth inhibition (GI) (UACC-62 [13])	growth inhibition (GI) (SN12C [14])	growth inhibition (GI) (SF-539 [15])	growth inhibition (GI) (HOP-62 [16])	growth inhibition (GI) (MCF7 [17])	growth inhibition (GI) (OVCAR-3 [18])
COc1cnc2c(c1)C(=O)c1c-2n(CCCN2CCOCC2)c(=O)c2cc(OC)c(OC)cc12	330	310	100	340	240	270	220	Active	340									
COc1cc2c3c(n(CCCN(C)C)c(=O)c2cc1OC)-c1ccncc1C3=O	620	7400	3900	8500	6500	12000	> 100000	Active	2900									
COc1cc2c3c(n(C)c(=O)c2cc1OC)-c1cc2c(cc1C3=O)OCO2			1900	26000	2800	1700	560		4800	Active								
COc1ccc2c(n1)C(=O)c1c-2n(CCCN(C)C)c(=O)c2cc(OC)c(OC)cc12								Active			Active	Active	Active	Active	Active	Active	Active	Active
COc1cnc2c(c1)C(=O)c1c-2n(CCCN2CCOCC2)c(=O)c2ccccc12	2500	6300	600	2600	4100	3500	1700	Active	3600									
COc1cnc2c(c1)C(=O)c1c-2n(CCCN(C)C)c(=O)c2cc([N+](=O)[O-])ccc12	74	140	24	57	54	78	52	Active	51									
COc1cnc2c(c1)C(=O)c1c-2n(CCCN2CCOCC2)c(=O)c2cc([N+](=O)[O-])ccc12	50	110	20	43	51	35	40	Active	40									
COc1cc2c3c(n(CCCN4CCOCC4)c(=O)c2cc1OC)-c1ccncc1C3=O	390	12000	1900	5900	5000	> 100000	85000	Active	7600									
COc1ccc2c(n1)C(=O)c1c-2n(CCCN2CCOCC2)c(=O)c2cc(OC)c(OC)cc12								Active			Active	Active		Active	Active	Active	Active	Active
COc1cc2c3c(n(CCCN4CCOCC4)c(=O)c2cc1OC)-c1ncccc1C3=O	220	370	52	520	300		100	Active	310									
COc1cc2c3c(n(CCCN4CCOCC4)c(=O)c2cc1OC)-c1cnccc1C3=O	2500	24000	4100	16000	6500	40000	48000	Active	24000									
COc1cc2c3c(n(CCCN(C)C)c(=O)c2cc1OC)-c1cccnc1C3=O								Active			Active	Active	Active	Active	Active	Active	Active	Active
CC[C@@]1(O)C(=O)OCc2c1cc1n(c2=O)Cc2cc3ccccc3nc2-1 [CAMPTOTHECIN]			13															
COc1cc2c3c(n(CCCN(C)C)c(=O)c2cc1OC)-c1cnccc1C3=O								Active			Active		Active	Active	Active	Active	Active	Active
COc1cnc2c(c1)C(=O)c1c-2n(CCCN(C)C)c(=O)c2ccccc12	340	940	210	260	300	570	540	Active	300									
COc1cc2c3c(n(CCCN(C)C)c(=O)c2cc1OC)-c1ncccc1C3=O	1600	3600	440	3200	3400	4100	13000	Active	1700									
COc1cnc2c(c1)C(=O)c1c-2n(CCCN(C)C)c(=O)c2cc(OC)c(OC)cc12	1500	2900	130	3600	920	1100	3900	Active	880									
